# In the library only some 6.7% were active in any assay of this set; here they are far more common.
# CSC inhib: blocks cancer stem cells. cancer stem cell-like cells viability, luminescence. inhibition, % at 7.5 µM. actives 1.1% (n = 300,000). AID 2717; in the data active means inhibition above about 75%; tested in HMLE shEcad cells
# Beta apoptosis: beta cell apoptosis inhibition | INS-1E cytokine-induced death, ATP luminescence, 48 h; percent of positive-control rescue, neutral wells zero | protection from apoptosis, % (test concentration not listed) | actives 0.8% (n = 300,000);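 active means Every replicate reaches about 75%, or at least half do and their mean reaches it too, limit read from the data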;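 further: 0% = cytokine-treated negative control wells and 100% = positive control rescue; higher means more ATP so stronger rescue from cytokine killing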
# PREPL inh: inhibits the human prolyl oligopeptidase-like enzyme; Q4J6C6; AID 2751; inhibition, % at 5.96 µM; recombinant PREPL, fluorescence polarization activity-based probe; actives 0.68% (n = 320,000); in the data active means inhibition above about 43%;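 further: 0% = enzyme with DMSO and 100% = wells lacking enzyme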
# Target sequence (Q4J6C6 whole entry, looked up): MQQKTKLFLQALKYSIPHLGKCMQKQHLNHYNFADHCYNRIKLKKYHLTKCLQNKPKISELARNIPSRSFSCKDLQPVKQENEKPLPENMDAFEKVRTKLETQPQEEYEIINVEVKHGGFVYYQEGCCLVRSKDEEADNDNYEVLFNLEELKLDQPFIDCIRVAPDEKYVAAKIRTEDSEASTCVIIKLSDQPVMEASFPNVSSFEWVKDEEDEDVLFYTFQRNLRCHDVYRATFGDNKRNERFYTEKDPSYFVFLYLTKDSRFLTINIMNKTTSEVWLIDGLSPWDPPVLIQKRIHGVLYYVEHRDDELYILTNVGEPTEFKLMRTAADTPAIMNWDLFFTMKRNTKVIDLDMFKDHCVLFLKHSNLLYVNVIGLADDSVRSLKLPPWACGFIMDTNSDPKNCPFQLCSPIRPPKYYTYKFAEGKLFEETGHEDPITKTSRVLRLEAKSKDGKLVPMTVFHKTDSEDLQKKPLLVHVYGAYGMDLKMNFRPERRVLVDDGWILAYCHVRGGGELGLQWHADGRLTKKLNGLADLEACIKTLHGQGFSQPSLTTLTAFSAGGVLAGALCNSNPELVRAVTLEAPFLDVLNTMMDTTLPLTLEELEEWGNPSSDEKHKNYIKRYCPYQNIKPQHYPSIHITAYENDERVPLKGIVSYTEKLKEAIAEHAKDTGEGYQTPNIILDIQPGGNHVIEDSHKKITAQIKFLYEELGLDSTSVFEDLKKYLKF
# T cruzi repl: T. cruzi replication inhibition. T. cruzi beta-gal in NIH3T3, luminescence, 90 h. inhibition, % (no concentration beside the values). actives 1.4% (n = 300,000). AID 1885;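 active means mean inhibition across valid replicates above about 55%, limit read from the data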;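 further: signal also drops with host cell toxicity which is not excluded here; 0% = plate median of DMSO wells and 100% = zero luminescence signal; higher percent means less beta-gal luminescence so fewer parasites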
#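 System: mouse NIH/3T3 fibroblasts infected with β-gal-expressing T. cruzi Tulahuen C4 / Input: NIH/3T3 cells, 5,000 per well / Buffer or medium: Low-serum DMEM with 2% FBS / Probe or stimulus: 5000 reporter trypomastigotes per well / Schedule: ≥90 h infection period, 3 h prior cell attachment / Measured by: GalScreen luminescence, 60 min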
# NR3A LBD binder: NR3A (human) ligand-binding domain modulation; actives 2.5% (n = 340,000); Tm shift relative to glycine control, % at 25 µM; AID 1259313; NR3A LBD differential scanning fluorimetry, Tm shift; 0% = protein alone, 100% = glycine-bound protein;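 active means melting temperature shift of at least 10% of the positive control shift, at one fixed dose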
# CHOP inh: inhibitors of CHOP induction in ER stress response; CHO-K1 CHOP-promoter luciferase, tunicamycin-induced, 15-18 h; inhibition, % at 10 µM; actives 3.8% (n = 220,000); AID 2732;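 active means compounds that reduced the stress-induced luciferase reporter signal by more than about 70% of percent inhibition, limit read from the data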;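 further: 0% = tunicamycin plus vehicle and 100% = wells without tunicamycin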
# * = called active by the depositor; u = inconclusive; x = no result shown.
SMILES,CSC inhib,Beta apoptosis,PREPL inh,T cruzi repl,NR3A LBD binder,CHOP inh
O=c1[nH]c(/C=C/c2ccccc2[N+](=O)[O-])nc2ccccc12,-9,5,6,-17,4,82*
CSc1cccc(NC(=S)N(Cc2ccc(C)cc2)Cc2ccccn2)c1,3,5,-3,55*,0,19
COc1ccc2nc(C(F)(F)C(F)(F)F)c(C#N)c(N)c2c1,-10,6,6,-21,22*,81*
CCOC(=O)c1nnn(-c2nc(OC)nc(N3CCCCC3)n2)c1-c1ccccc1,x,x,x,x,x,67
CC(=O)N(CCCN(C)C)Cc1ccccn1,-9,-5,6,7,-1,12
O=S(=O)(Nc1cc(Cl)cc(Cl)c1)N1CCOCC1,-4,3,0,-21,-1,x
CCn1cc(Br)c(C(=O)Nc2ccc(F)c(Cl)c2)n1,3,6,-5,-6,15*,8
Cc1ccsc1/C=C1\CCc2ccccc2C1=O,1,25,-7,-4,1,77*
CC1CCC(C(C)C)C(OC(=O)Cn2c(-c3ccccc3)[n+](C)c3ccccc32)C1 (centres undefined),17,104*,11,46,-1,54
C/C(=N\NC(N)=S)c1cc(-c2ccccc2)c(-c2ccccc2)s1,99*,x,-2,53,-4,x
CC(=O)N1CCN(S(=O)(=O)c2cccc(C(=O)NNC(=O)c3ccc(Br)cc3)c2)CC1,x,x,x,x,-2,x
CCCn1c(=O)[nH]c(=O)c2c1nc(-c1cc([N+](=O)[O-])ccc1Cl)n2CCOC,0,x,6,30,0,x
COc1ccc(OC)c(N=c2oc3c(OC)cccc3cc2C(=O)NCc2ccco2)c1,x,5,0,3,1,x
OCC1(CO)CCCC(CO)(CO)C1O,x,x,x,x,-10,x
Cc1cccc(C(=O)Nc2ccc(C(=O)N/N=C/c3ccc4c(c3)OCO4)cc2)c1,46,7,-4,0,24*,x
CN1CCN(CCc2nc3cc(NC(=O)COc4ccc([N+](=O)[O-])cc4)ccc3n2C)CC1,-9,-8,15,14,-3,x
O=C1c2ccccc2C(=O)N1N(c1ccccc1)c1ccccc1,x,x,x,x,16*,x
O=[N+]([O-])c1ccc(NN=Cc2ccc(O)cc2O)nc1,x,x,x,x,27*,x
Cc1cc(C)cc(NC(=O)Nc2ccc3c(c2)N(C)C(=O)CS3)c1,19,x,6,19,4,87*
CCCCOc1ccc(S(=O)(=O)Nc2ccc(NC(C)=O)cc2)cc1,-4,9,-7,-2,-4,27
C=CC(=O)NC(NC(=O)C=C)c1ccccc1F,-17,-13,20,-12,1,13
O=C(COC(=O)CNS(=O)(=O)c1cc(C(F)(F)F)ccc1Cl)NC1CC1,-2,0,25,x,-1,x
O=C(Nc1nc2ccccc2s1)c1ccc(N2CCCCC2)c([N+](=O)[O-])c1,-8,10,14,u,3,79*
COC(=O)c1ccc(-c2sc3nc(N4CCOCC4)c4c(c3c2N)CCCC4)o1,28,6,11,67*,2,-6
CC(C)CN(C(=O)c1ccc(C(F)(F)F)cc1)c1c(N)n(CC(C)C)c(=O)[nH]c1=O,-9,-2,5,-3,-2,x
CC(C)Cn1c(SCC(=O)NC(=O)Nc2ccc3c(c2)OCCO3)nc2ccccc2c1=O,31,-2,16,-12,0,70*
O=c1cc(-c2ccccc2Cl)oc2c(NS(=O)(=O)c3cc(Cl)cc(Cl)c3O)ccc(O)c12,102*,45,12,-5,5,48
COc1ccc(NC(=O)Nc2nc3ccccc3s2)cc1,23,-3,17,14,28*,7

# Screening data (PubChem)
